Hits are enriched below; roughly 3.5% of the tested compounds scored in any of these assays.
SIAE inh – human SIAE inhibition, primary screen | inhibition, % at 9.66 µM | 370,000 compounds, 0.69% hits | SIAE FP-Rh probe binding, fluorescence polarization | Q9HAT2;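 active means inhibition above a cutoff: mean of compounds within the control limits plus 3 SD of those, cut at about 17% in these data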
Target sequence (Q9HAT2 whole entry, looked up): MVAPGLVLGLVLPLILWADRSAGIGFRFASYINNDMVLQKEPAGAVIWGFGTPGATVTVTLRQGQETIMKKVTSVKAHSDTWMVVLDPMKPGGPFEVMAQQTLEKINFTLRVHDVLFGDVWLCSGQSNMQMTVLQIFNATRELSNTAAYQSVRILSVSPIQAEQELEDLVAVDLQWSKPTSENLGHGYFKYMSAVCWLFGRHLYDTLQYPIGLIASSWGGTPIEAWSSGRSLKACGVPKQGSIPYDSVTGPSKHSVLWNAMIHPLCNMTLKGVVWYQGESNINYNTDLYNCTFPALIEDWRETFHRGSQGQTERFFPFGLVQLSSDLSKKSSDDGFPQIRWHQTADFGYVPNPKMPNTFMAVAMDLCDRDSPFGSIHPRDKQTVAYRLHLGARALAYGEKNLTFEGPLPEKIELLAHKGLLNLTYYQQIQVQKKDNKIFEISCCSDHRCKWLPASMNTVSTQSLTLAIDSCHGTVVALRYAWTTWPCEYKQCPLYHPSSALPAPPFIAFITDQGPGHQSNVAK
ABHD4 inh – inhibits mouse alpha/beta hydrolase domain 4; AID 720543; purified mABHD4, FP-Rh probe fluorescence polarization; inhibition, % at 8.92 µM; 370,000 compounds, 0.54% hits;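 active means inhibition exceeding the mean over every tested compound plus 3 SD, cut at about 30% in these data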
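Doses – 8.92 µM, single dose · Material – wild-type mouse ABHD4 protein · Replication – single well per compound (singlicate) · Measure – percent inhibition of probe binding, normalized to plate controls · Schedule – 45 min compound pre-incubation plus 60 min probe step, 25 °C · Detection – fluorescence polarization with parallel and perpendicular emission, 525/598 nm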
HTRA1 inhibitor – inhibitors of human serine peptidase HTRA1; inhibition, % at 5.96 µM; 340,000 compounds, 0.5% hits; recombinant HTRA1, FP-rhodamine activity-based probe, fluorescence polarization; Q92743; AID 504803; in the data active means inhibition above about 36%
rCAG binder – molecules binding r(CAG) RNA repeats; r(CAG) RNA repeat, TO-PRO-1 dye displacement fluorescence; AID 651821; 370,000 compounds, 1.3% hits; inhibition, % at 3 µM;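 active means inhibition above the plate cutoff, the mean of all test compounds on that plate plus 3 SD, cut at about 35% in these data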;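 further: higher means more dye released from RNA so lower well fluorescence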
TCR CD3 inh – inhibitors of human TCR-CD3 interaction. inhibition, % at 9.4 µM. 360,000 compounds, 0.37% hits. TAMRA-labeled TCR probe fluorescence, biochemical; in the data active means inhibition above about 19%;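 further: recombinant mutant TCR 2C K166C tagged with TAMRA read by polarization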
PRMT1 inh – blocks human protein arginine methyltransferase 1 | recombinant PRMT1, activity-based probe fluorescence polarization | inhibition, % at 2.79 µM | 370,000 compounds, 1.3% hits;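 active means inhibition above about 21% made by adding two undisclosed values, limit read from the data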
PRMT1 confirm – PRMT1 (human) inhibition, FP confirmation | recombinant His-PRMT1, activity-based probe fluorescence polarization | shares compounds with PRMT1 inh | 3,300 compounds, 42% hits | inhibition, % at 2.79 µM;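 active means mean inhibition across replicates above the hit cutoff derived for the earlier primary screen, cut at about 22% in these data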
A number is an active result; 0 = inactive; - = no result shown.

SMILES	SIAE inh	ABHD4 inh	HTRA1 inhibitor	rCAG binder	TCR CD3 inh	PRMT1 inh	PRMT1 confirm
CCC(NC(=O)c1ccc2c(c1)c(C)c(C)n2Cc1ccc(Cl)cc1)c1ccccc1 (stereo not drawn)	0	0	-	0	-	0	-
COCc1cc(C)nc(OCC(=O)N/N=C/c2ccc(-c3cc([N+](=O)[O-])ccc3C)o2)c1C#N	0	0	0	0	0	0	-
COc1ccccc1N1CCN(S(=O)(=O)c2ccc3nc(-c4ccccc4)[nH]c3c2)CC1	0	0	0	0	0	0	-
CCCN(CCC)C1CC(=O)N(Cc2ccccc2)C1=O (stereo not drawn)	0	0	0	0	0	76.5	23.6
C=CCn1c(SCC(C)=O)nc2sc3c(c2c1=O)CCC3	0	0	0	0	0	0	-
CC1CC2=C(NC(=S)NC2c2ccc(F)cc2)/C(=C/c2ccc(F)cc2)C1 (stereo not drawn)	0	0	0	0	0	49	22
C#CCCCN([C@@H](CC(C)C)C(=O)OC)S(=O)(=O)c1ccc(F)cc1Br	0	0	-	0	-	0	-
Clc1nssc1=Nc1ccc(Br)cc1	0	0	0	0	0	71.7	93.0
Nc1ccc(-n2cc(-c3ccccc3)[nH]c2=S)cc1	0	0	0	0	0	45.0	0
c1cc(SSc2ccncc2)ccn1	0	0	0	0	0	87.2	82.7
O=C(Nc1ncc2c(n1)CC(c1ccco1)CC2=O)c1ccco1 (stereo not drawn)	0	0	0	0	0	36	0
O=C(O)c1cccc(-n2cccc2/C=C\[N+](=O)[O-])c1	0	0	0	0	0	36	0
O=c1c2ccccc2sn1-c1cccc(Cl)c1	0	0	0	0	0	82	84
NC(=O)c1csc(-c2ccncc2)n1	0	0	0	0	0	0	-
O=C(OCC(=O)c1ccco1)c1ccc2ncsc2c1	0	0	0	0	0	46	0
N#Cc1c(C(F)(F)F)cc(-c2ccccc2)[nH]c1=O	0	0	0	0	0	0	-
COc1ccccc1NC(=O)C1=C(C)Nc2nc(-c3cccnc3)nn2C1c1ccccn1 (stereo not drawn)	0	0	0	0	0	0	-
CSc1nnc(N2C(=O)C(O)=C(C(=O)c3ccco3)C2c2cccc(Cl)c2)s1 (stereo not drawn)	0	0	0	0	0	29.6	0
CCCC/C=C1/[C@@H](C(C)C)N(Cc2ccc3c(c2)OCO3)C2=N[C@H](c3ccccc3)CC(=O)N21	0	0	-	-	-	0	-
N#Cc1cccc(N=c2ssnc2Cl)c1	0	0	-	0	0	100.1	91.9
CCOC(=O)Cn1cc(CN2CCS(=O)(=O)N(Cc3ccc(F)cc3)C(C(=O)OC)C2)nn1 (stereo not drawn)	0	0	-	0	-	0	-
Cc1ccc(S(=O)(=O)/N=S(/c2ccccc2)C(C)C)cc1 (stereo not drawn)	0	0	0	0	0	35	70
CCOC(=O)Cc1nc(N2CCN(Cc3cccc4c3OCO4)CC2)c2c(C)c(C(=O)OCC)sc2n1	0	0	-	0	-	0	-
c1coc(C2Nc3ccccc3-c3nc4ccccc4n32)c1 (stereo not drawn)	0	0	0	0	0	44.8	0
Cc1ccc(NC(=O)/C=C/C(=O)O)c([N+](=O)[O-])c1	0	0	0	0	0	0	-
SMILES	SIAE inh	ABHD4 inh	HTRA1 inhibitor	rCAG binder	TCR CD3 inh	PRMT1 inh	PRMT1 confirm
O=c1c2ccccc2[nH]c2ccc(F)cc12	0	0	0	0	0	0	-
CCCOc1ccc(-c2nc(=S)[nH][nH]2)cc1	0	0	0	0	0	46	0
COc1ccc(NC(=S)N(CCC(C)C)C2CCN(C(C)C)CC2)cc1Cl	0	0	0	0	0	54.0	54.5
Nc1ccc(-c2cnc3ccccc3n2)cc1	0	0	-	0	0	0	-
CCCCOCCCNC(=O)C[C@@H]1C(=O)N(CCc2ccc(Cl)cc2)C2=CCCCC[C@]21C(=O)OC	0	0	-	0	-	0	-
CCOC(=O)c1ccc(-n2c(CCC(=O)O)ccc2-c2cccs2)cc1	0	0	0	0	0	47	0
CC(C)Oc1cccc(-c2n[nH]c(=S)n2N=Cc2ccc(O)cc2O)c1	0	0	-	0	-	37.2	0
S=C1NC2=C(CCC/C2=C\c2ccc(Cl)cc2)C(c2ccc(Cl)cc2)N1 (stereo not drawn)	0	0	0	0	0	27	0
CC(=O)NC1C(=O)N=C(SCC(=O)NCc2ccccc2)NC1=O (stereo not drawn)	0	0	0	0	0	40	0
Fc1ccccc1/C=C1\CCCC2=C1NC(=S)NC2c1ccccc1F (stereo not drawn)	0	0	0	0	0	38.2	0
COc1ccc(CCNC(=O)CC2SC(=NCc3ccccc3)NC2=O)cc1 (stereo not drawn)	0	0	0	0	0	0	-
COCc1[nH]c(=S)c(C#N)cc1C(=O)OC	0	0	0	0	0	35.0	0
CCOc1ccccc1-n1c(=S)sc2c(=O)n(-c3ccc(F)cc3)c(SCC(=O)O)nc21	0	0	0	0	0	0	-
O=C(O)C1C2C=CC(O2)C1C(=O)NCc1ccccc1Br (stereo not drawn)	0	0	0	0	0	30	0
CCCN(CC1CC1)c1nc(C)nc2c1nnn2Cc1ccccc1	0	0	-	0	-	0	-
CN(C)CCN(C)Cc1c2ccccc2c(CN(C)CCN(C)C)c2ccccc12	0	0	0	0	0	31	0
O=C(COc1ccccc1Cl)Nc1cc(NC(=O)COc2ccccc2Cl)cc(C(=O)O)c1	0	0	0	0	0	0	-
Cc1onc(-c2ccccc2Cl)c1C(=O)Nc1nnc(-c2ccc(F)cc2)s1	0	0	0	0	0	0	-
S=c1[nH]nc(COc2ccc(Cl)cc2)n1-c1ccccc1	0	0	0	0	0	0	-
O=C(CSCc1ccco1)Nc1cc(C(F)(F)F)ccc1N1CCOCC1	0	0	0	0	0	66	40
COc1ccc(-n2c(COc3ccc(Cl)cc3)nnc2SCC(=O)c2ccc(-c3ccccc3)cc2)cc1	0	0	-	0	-	0	-
CCCCOCCCNC(=S)Nc1ccc(S(=O)(=O)N2CCOCC2)cc1	0	0	0	0	0	0	-
Oc1ccc(N=Nc2ccccc2)o1	0	0	0	0	0	35	49
O=C(CCCCn1c(=O)[nH]c2ccsc2c1=O)NCCc1ccccc1	0	0	0	0	0	0	-
Cc1ccc2cc(CN(Cc3ccc4c(c3)OCO4)Cc3nnnn3Cc3ccco3)c(=O)[nH]c2c1C	0	0	0	0	0	60.5	0
CN(CCO)c1cccc2c1S(=O)(=O)N(Cc1cn(Cc3cccc(C(F)(F)F)c3)nn1)Cc1ccccc1O2	0	0	-	0	-	0	-

Compound activity (PubChem BioAssay)
